Measurements reported in ChEMBL document CHEMBL1121485, “Antiestrogens. Synthesis and evaluation of mammary tumor inhibiting activity of 1,1,2,2-tetraalkyl-1,2 -diphenylethanes” (1980).

What was measured:
[1] = target: T1, Estrogen receptor (Bos taurus) (UniProt Q9XSB5+P49884); assay: Association constant for Estrogen receptor; type: protein assay
[2] = target: T1, Estrogen receptor (Bos taurus); assay: Relative binding affinity for Estrogen receptor compared to 17-beta-estradiol; type: protein assay
[3] = target: T2, Estrogen receptor (Mus musculus) (UniProt O08537+P19785); assay: Uterotrophic effect in mice as uterus dry weight(mg) compared to body weight(g) at 0 ug/day dose; type: functional, tissue-based
T2 sequence (O08537 whole entry, looked up): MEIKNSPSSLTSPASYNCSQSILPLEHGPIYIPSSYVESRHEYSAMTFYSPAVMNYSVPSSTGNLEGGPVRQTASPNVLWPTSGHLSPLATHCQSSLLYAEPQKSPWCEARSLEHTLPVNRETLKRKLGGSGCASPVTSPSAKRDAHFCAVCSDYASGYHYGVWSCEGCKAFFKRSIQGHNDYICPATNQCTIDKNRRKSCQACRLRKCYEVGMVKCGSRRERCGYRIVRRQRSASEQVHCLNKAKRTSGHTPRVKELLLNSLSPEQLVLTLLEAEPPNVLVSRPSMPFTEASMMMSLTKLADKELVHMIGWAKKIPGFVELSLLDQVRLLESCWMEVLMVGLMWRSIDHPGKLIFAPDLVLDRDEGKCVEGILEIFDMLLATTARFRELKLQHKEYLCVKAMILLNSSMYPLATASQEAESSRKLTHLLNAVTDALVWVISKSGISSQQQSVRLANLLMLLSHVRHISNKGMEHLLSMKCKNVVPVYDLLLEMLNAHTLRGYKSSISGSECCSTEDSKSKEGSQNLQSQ
T2 sequence (P19785 whole entry, looked up): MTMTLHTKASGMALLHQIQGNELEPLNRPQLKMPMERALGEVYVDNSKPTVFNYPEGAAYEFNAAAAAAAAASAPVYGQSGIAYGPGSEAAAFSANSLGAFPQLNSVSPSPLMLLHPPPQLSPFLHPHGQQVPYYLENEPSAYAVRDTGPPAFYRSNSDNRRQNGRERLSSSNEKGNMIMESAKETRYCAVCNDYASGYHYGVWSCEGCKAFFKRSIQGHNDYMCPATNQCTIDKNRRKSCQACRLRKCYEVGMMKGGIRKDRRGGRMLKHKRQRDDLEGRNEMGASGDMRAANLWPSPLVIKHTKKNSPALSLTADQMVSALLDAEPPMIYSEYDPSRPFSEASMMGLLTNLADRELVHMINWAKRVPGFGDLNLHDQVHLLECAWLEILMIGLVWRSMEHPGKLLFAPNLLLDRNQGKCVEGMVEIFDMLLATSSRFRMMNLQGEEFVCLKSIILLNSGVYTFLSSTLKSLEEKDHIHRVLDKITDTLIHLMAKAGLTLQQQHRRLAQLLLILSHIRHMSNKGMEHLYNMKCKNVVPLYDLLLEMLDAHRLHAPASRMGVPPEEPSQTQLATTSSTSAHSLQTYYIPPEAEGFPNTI
How it was run: (§1)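 Mice aged 20 days at start, dosed sc once daily for 3 days (0.1 mL injections, arachis oil vehicle); vehicle-only control group. Killed 24 h after last dose; body weight recorded; uteri fixed in Bouin's solution 12 h, trimmed of connective tissue, washed with saturated alcoholic LiCl, dried 100 °C for 24 h, then weighed.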

[4] = target: T2, Estrogen receptor (Mus musculus); assay: Uterotrophic effect in mice as uterus dry weight(mg) compared to body weight(g) at 10 ug/day dose; type: functional, tissue-based; how it was run: as §1
[5] = target: T2, Estrogen receptor (Mus musculus); assay: Uterotrophic effect in mice as uterus dry weight(mg) compared to body weight(g) at 2.5 ug/day dose; type: functional, tissue-based; how it was run: as §1
[6] = target: T2, Estrogen receptor (Mus musculus); assay: Uterotrophic effect in mice as uterus dry weight(mg) compared to body weight(g) at 250 ug/day dose; type: functional, tissue-based; how it was run: as §1
[7] = target: T2, Estrogen receptor (Mus musculus); assay: Uterotrophic effect in mice as uterus dry weight(mg) compared to body weight(g) at 50 ug/day dose; type: functional, tissue-based; how it was run: as §1
[8] = target: T2, Estrogen receptor (Mus musculus); assay: Anti-uterotrophic effect in mice as uterus dry weight(mg) compared to body weight(g) at 0 ug/day dose; type: functional, tissue-based; how it was run: as §1
[9] = target: T2, Estrogen receptor (Mus musculus); assay: Anti-uterotrophic effect in mice as uterus dry weight(mg) compared to body weight(g) at 10 ug/day dose; type: functional, tissue-based; how it was run: as §1
[10] = target: T2, Estrogen receptor (Mus musculus); assay: Anti-uterotrophic effect in mice as uterus dry weight(mg) compared to body weight(g) at 100 ug/day dose; type: functional, tissue-based; how it was run: as §1
[11] = target: T2, Estrogen receptor (Mus musculus); assay: Anti-uterotrophic effect in mice as uterus dry weight(mg) compared to body weight(g) at 2.5 ug/day dose; type: functional, tissue-based; how it was run: as §1
[12] = target: T2, Estrogen receptor (Mus musculus); assay: Anti-uterotrophic effect in mice as uterus dry weight(mg) compared to body weight(g) at 25 ug/day dose; type: functional, tissue-based; how it was run: as §1
[13] = target: T1, Estrogen receptor (Bos taurus); assay: Ratio of association constants for estradiol and compound in estrogen receptor binding assay; type: protein assay
Mus musculus [14] = species on record: Mus musculus; assay: Inhibition of estrone-stimulated uterine growth in mice at 25 ug
Mus musculus [15] = species on record: Mus musculus; assay: Inhibition of estrone-stimulated uterine growth in mice at 10 ug
Mus musculus [16] = species on record: Mus musculus; assay: Inhibition of estrone-stimulated uterine growth in mice at 100 ug
Mus musculus [17] = species on record: Mus musculus; assay: Inhibition of estrone-stimulated uterine growth in mice at 2.5 ug
[18] = target: T2, Estrogen receptor (Mus musculus); assay: Uterotrophic effect in mice as uterus dry weight(mg) compared to body weight(g) at 100 ug/day dose; type: functional, tissue-based; how it was run: as §1
[19] = target: T2, Estrogen receptor (Mus musculus); assay: Uterotrophic effect in mice as uterus dry weight(mg) compared to body weight(g) at 25 ug/day dose; type: functional, tissue-based; how it was run: as §1
[20] = target: T2, Estrogen receptor (Mus musculus); assay: Uterotrophic effect in mice as uterus dry weight(mg) compared to body weight(g) at 5 ug/day dose; type: functional, tissue-based; how it was run: as §1
[21] = target: T2, Estrogen receptor (Mus musculus); assay: Uterotrophic effect in mice as uterus dry weight(mg) compared to body weight(g) at 500 ug/day dose; type: functional, tissue-based; how it was run: as §1
[22] = target: T2, Estrogen receptor (Mus musculus); assay: Anti-uterotrophic effect in mice as uterus dry weight(mg) compared to body weight(g) at 5 ug/day dose; type: functional, tissue-based; how it was run: as §1
[23] = target: T2, Estrogen receptor (Mus musculus); assay: Anti-uterotrophic effect in mice as uterus dry weight(mg) compared to body weight(g) at 50 ug/day dose; type: functional, tissue-based; how it was run: as §1
Mus musculus [24] = species on record: Mus musculus; assay: Inhibition of estrone-stimulated uterine growth in mice at 5 ug
Mus musculus [25] = species on record: Mus musculus; assay: Inhibition of estrone-stimulated uterine growth in mice at 50 ug
[26] = target: T2, Estrogen receptor (Mus musculus); assay: Anti-uterotrophic effect in mice as uterus dry weight(mg) compared to body weight(g) at 500 ug/day dose; type: functional, tissue-based; how it was run: as §1
[27] = target: T2, Estrogen receptor (Mus musculus); assay: Uterotrophic effect in mice as uterus dry weight(mg) compared to body weight(g) at 20 ug/day dose; type: functional, tissue-based; how it was run: as §1
[28] = target: T2, Estrogen receptor (Mus musculus); assay: Uterotrophic effect in mice as uterus dry weight(mg) compared to body weight(g) at 4 ug/day dose; type: functional, tissue-based; how it was run: as §1
Mus musculus [29] = species on record: Mus musculus; assay: Inhibition of estrone-stimulated uterine growth in mice at 500 ug

Compound	Ka [1] [M⁻¹]	RA [2]	RAC [13]	Effect [3]	Effect [4]	Effect [5]	Effect [6]	Effect [7]	Effect [8]	Effect [9]	Effect [10]	Effect [11]	Effect [12]	Inhibition (Mus musculus [14]) [%]	Inhibition (Mus musculus [15]) [%]	Inhibition (Mus musculus [16]) [%]	Inhibition (Mus musculus [17]) [%]	Effect [18]	Effect [19]	Effect [21]	also measured
CC(=O)Oc1cc(OC(C)=O)cc(C(C)(C)C(C)(C)c2cc(OC(C)=O)cc(OC(C)=O)c2)c1	480000	7.1e-05	6.6e-05	11.4	12.1	11.1	11.3	14.1	12.6	37.5	41.3	39.1	39	9.1	14.4	1.6	8.9				
CC(=O)Oc1ccc(C(C)(C)C(C)(C)c2ccc(OC(C)=O)c(OC(C)=O)c2)cc1OC(C)=O	1.5e+06	0.00023	0.00021	11.4	13.8	13.8	14.2	13.6	12.6	37.8	41.6	36.4	37.8	13.5	13.3	0.3	18.3				
CC(C)(c1ccc(F)c(O)c1)C(C)(C)c1ccc(F)c(O)c1	2.1e+07	0.0031	0.0029	15.4					15.7		27.3		35.2	20.9		53.1		16.7		21.4	Effect [26]: 25.2; Effect [27]: 16.7; Effect [28]: 17.8; Effect [22]: 36.1; Inhibition (Mus musculus [24]): 17.2%; Inhibition (Mus musculus [29]): 61.5%

The next lines start with results.

Ka [1] [M⁻¹]	RA [2]	RAC [13]	Compound	Effect [3]	Effect [4]	Effect [5]	Effect [6]	Effect [7]	Effect [8]	Effect [9]	Effect [10]	Effect [11]	Effect [12]	Inhibition (Mus musculus [14]) [%]	Inhibition (Mus musculus [15]) [%]	Inhibition (Mus musculus [16]) [%]	Inhibition (Mus musculus [17]) [%]	Effect [18]	Effect [19]	Effect [21]	also measured
4e+07	0.006	0.0056	CC(C)(c1ccc(O)c(O)c1)C(C)(C)c1ccc(O)c(O)c1	9.6					15.7		28.4		35	21.5		45.5		10	8.9	12.5	Effect [20]: 9.7; Effect [22]: 38.6; Effect [23]: 32.8; Inhibition (Mus musculus [24]): 6.8%; Inhibition (Mus musculus [25]): 30.4%
290000	4.3e-05	4e-05	CC(C)(c1cc(O)cc(O)c1)C(C)(C)c1cc(O)cc(O)c1	9.6					11.3	30.6	40.4				11.7			8.5	9.4	14.3	Effect [26]: 38.9; Effect [20]: 9
